In ChEMBL document CHEMBL1144043, “Second-generation aspirin and indomethacin prodrugs possessing an O(2)-(acetoxymethyl)-1-(2-carboxypyrrolidin-1-yl)diazenium-1,2-diolate nitric oxide donor moiety: design, synthesis, biological evaluation, and nitric oxide release studies” (J Med Chem, 2008):

Legend:
Rattus norvegicus [1] = test: Analgesic activity against sodium chloride-induced abdominal constriction in rat at 48 umol/kg, po after 30 mins; type: functional, Abdomen
How it was run: (§1)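 4% NaCl-induced writhing (abdominal constriction) assay in rats after oral dosing; writhing inhibition scored at 30 and 60 min post-dose; reported as % inhibition, mean ± SEM, n = 4.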

[2] = Effect on nitric oxide release in phosphate-buffered solution at pH 7.4 by Sievers nitric oxide analyzer; type: functional
How it was run: (§2)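 Compound in DMSO injected into a sealed cell holding deoxygenated 0.1 M phosphate buffer (3 mL, pH 7.4) with 50 µM DTPA at 37 °C. NO is carried by N2 purge to a chemiluminescence analyzer, and AUC is converted with a calibration curve to mol NO/mol compound. The time to about 50% of theoretical NO is read graphically from time vs mol NO/min curves.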

[3] = Effect on nitric oxide release phosphate-buffered solution assessed as time required to detect about 50% of NO/mol of compound by Sievers nitric oxide analyzer; type: functional; how it was run: as §2
[4] = Effect on nitric oxide release assessed as time required to detect more than 90% of NO/mol of compound by Sievers nitric oxide analyzer; type: functional
How it was run: (§3)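 Porcine liver esterase (29 units, suspension in 3.2 M ammonium sulfate) in phosphate buffer (3 mL) at pH 8.0, 37 °C; compound injected as a DMSO solution. NO is swept by N2 to a chemiluminescence analyzer and AUC is quantified against a calibration curve. The time to more than 90% of theoretical NO is read graphically from time vs mol NO/min curves.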

Rattus norvegicus [5] = test: Toxicity in rat assessed as ulcer index at 0.08 mmol/kg, po after 6 hrs; type: organism-based; settings: in vivo
How it was run: (§4)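 Rats fasted 24 h (water allowed) were dosed orally in 1.7 mL 1% methylcellulose; vehicle controls received the same. Stomachs were removed 6 h later after CO2 euthanasia. Ulcer index is the summed ulcer length (mm) per stomach averaged over n = 4, given as mean ± SEM.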

Rattus norvegicus [6] = test: Antiinflammatory activity against carrageenan-induced foot paw edema in rat; type: functional
How it was run: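 Carrageenan-induced rat paw edema after oral administration; ED50 taken as the dose lowering the inflammatory response by 50% in the group of animals (n = 4).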

Rattus norvegicus [7] = test: Analgesic activity against sodium chloride-induced abdominal constriction in rat at 48 umol/kg, po after 60 mins; type: functional, Abdomen; how it was run: as §1
[8] = Effect on nitric oxide release in phosphate-buffered solution in presence of porcine liver esterase by Sievers nitric oxide analyzer; type: functional; how it was run: as §3
Rattus norvegicus [9] = test: Analgesic activity against sodium chloride-induced abdominal constriction in rat at 68 umol/kg, po after 30 mins; type: functional, Abdomen; how it was run: as §1
Rattus norvegicus [10] = test: Toxicity in rat assessed as ulcer index at 1.38 mmol/kg, po after 6 hrs; type: organism-based; settings: in vivo; how it was run: as §4
Rattus norvegicus [11] = test: Analgesic activity against sodium chloride-induced abdominal constriction in rat at 68 umol/kg, po after 60 mins; type: functional, Abdomen; how it was run: as §1
Rattus norvegicus [12] = test: Analgesic activity against sodium chloride-induced abdominal constriction in rat at 277 umol/kg, po after 30 mins; type: functional, Abdomen; how it was run: as §1
Rattus norvegicus [13] = test: Analgesic activity against sodium chloride-induced abdominal constriction in rat at 277 umol/kg, po after 60 mins; type: functional, Abdomen; how it was run: as §1
Rattus norvegicus [14] = test: Analgesic activity against sodium chloride-induced abdominal constriction in rat at 84 umol/kg, po after 60 mins; type: functional, Abdomen; how it was run: as §1
Rattus norvegicus [15] = test: Analgesic activity against sodium chloride-induced abdominal constriction in rat at 84 umol/kg, po after 30 mins; type: functional, Abdomen; how it was run: as §1

COc1ccc2c(c1)c(CC(=O)OCOC(=O)[C@@H]1CCCN1/[N+]([O-])=N/OCOC(C)=O)c(C)n2C(=O)c1ccc(Cl)cc1
Activity (Rattus norvegicus [1]): 36.3%
Activity [2]: 1.1
TIME [3]: 45 h
TIME [4]: 0.0533 h
UI (Rattus norvegicus [5]): 0
ED50 (Rattus norvegicus [6]): 18.5 µmol/kg
Activity (Rattus norvegicus [7]): 61.5%
Activity [8]: 1.8

CC(=O)OCO/N=[N+](\[O-])N1CCC[C@H]1C(=O)OCOC(=O)c1ccccc1OC(C)=O
Activity [2]: 1.1
TIME [3]: 43 h
TIME [4]: 0.04 h
Activity (Rattus norvegicus [9]): 24.6%
ED50 (Rattus norvegicus [6]): 314 µmol/kg
UI (Rattus norvegicus [10]): 0.75
Activity [8]: 1.9
Activity (Rattus norvegicus [11]): 65.8%

CC(=O)Oc1ccccc1C(=O)O [ASPIRIN]
Activity (Rattus norvegicus [12]): 56.5%
ED50 (Rattus norvegicus [6]): 710 µmol/kg
Activity (Rattus norvegicus [13]): 64.3%
UI (Rattus norvegicus [10]): 51.4

O=C(O)[C@@H]1CCCN1/[N+]([O-])=N/O
Activity [2]: 2
TIME [4]: 0.0005 h

COc1ccc2c(c1)c(CC(=O)O)c(C)n2C(=O)c1ccc(Cl)cc1 [INDOMETHACIN]
UI (Rattus norvegicus [5]): 64.5
ED50 (Rattus norvegicus [6]): 11.8 µmol/kg
Activity (Rattus norvegicus [14]): 67.6%
Activity (Rattus norvegicus [15]): 51.8%
